Activity calls are given as the source filed them. The rule behind the calls is not given here.
Assays:
SW480 [1] = assay: Cytotoxicity against human SW480 cells by MTT assay; assay type: functional, cell-based
Method in brief: (§1)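 Antiproliferative IC50 was measured in human tumor lines: H460a (lung), HCT116, RKO and SW480 (colon), and MDA-MB435 (breast). Values are the mean of duplicate wells.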

[2] = biological target: Cyclin-dependent kinase 2/cyclin E (Homo sapiens, UniProt P24941); assay: Inhibition of CDK2-cyclin E; assay type: protein-complex assay
Method in brief: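 CDK2 was paired with cyclin E1. IC50 came from at least two replicates at each concentration.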

[3] = biological target: Proto-oncogene tyrosine-protein kinase Src (Homo sapiens, UniProt P12931); assay: Inhibition of Src
Sequence of Proto-oncogene tyrosine-protein kinase Src (P12931 2-536 limits assumed): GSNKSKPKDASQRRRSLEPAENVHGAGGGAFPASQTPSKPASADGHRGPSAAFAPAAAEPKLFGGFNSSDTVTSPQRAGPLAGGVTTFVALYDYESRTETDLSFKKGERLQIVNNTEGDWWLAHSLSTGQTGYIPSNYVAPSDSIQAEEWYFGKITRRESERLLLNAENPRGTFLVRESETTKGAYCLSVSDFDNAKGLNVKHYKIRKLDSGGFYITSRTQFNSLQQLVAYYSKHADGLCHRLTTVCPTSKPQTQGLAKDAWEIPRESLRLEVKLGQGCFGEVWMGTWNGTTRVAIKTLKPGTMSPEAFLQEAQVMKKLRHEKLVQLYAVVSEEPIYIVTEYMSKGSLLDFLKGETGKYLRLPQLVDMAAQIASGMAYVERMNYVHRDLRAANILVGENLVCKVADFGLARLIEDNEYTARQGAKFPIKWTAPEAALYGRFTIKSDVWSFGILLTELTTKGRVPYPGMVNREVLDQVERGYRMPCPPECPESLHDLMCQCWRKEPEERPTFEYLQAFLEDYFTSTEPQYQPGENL

[4] = biological target: CDK1-cyclin A1 (Homo sapiens); assay: Inhibition of CDK1-cyclin A1
[5] = Inhibition of PDGFR
[6] = biological target: Vascular endothelial growth factor receptor 2 (Homo sapiens, UniProt P35968); assay: Inhibition of KDR
Sequence of Vascular endothelial growth factor receptor 2 (P35968 whole entry): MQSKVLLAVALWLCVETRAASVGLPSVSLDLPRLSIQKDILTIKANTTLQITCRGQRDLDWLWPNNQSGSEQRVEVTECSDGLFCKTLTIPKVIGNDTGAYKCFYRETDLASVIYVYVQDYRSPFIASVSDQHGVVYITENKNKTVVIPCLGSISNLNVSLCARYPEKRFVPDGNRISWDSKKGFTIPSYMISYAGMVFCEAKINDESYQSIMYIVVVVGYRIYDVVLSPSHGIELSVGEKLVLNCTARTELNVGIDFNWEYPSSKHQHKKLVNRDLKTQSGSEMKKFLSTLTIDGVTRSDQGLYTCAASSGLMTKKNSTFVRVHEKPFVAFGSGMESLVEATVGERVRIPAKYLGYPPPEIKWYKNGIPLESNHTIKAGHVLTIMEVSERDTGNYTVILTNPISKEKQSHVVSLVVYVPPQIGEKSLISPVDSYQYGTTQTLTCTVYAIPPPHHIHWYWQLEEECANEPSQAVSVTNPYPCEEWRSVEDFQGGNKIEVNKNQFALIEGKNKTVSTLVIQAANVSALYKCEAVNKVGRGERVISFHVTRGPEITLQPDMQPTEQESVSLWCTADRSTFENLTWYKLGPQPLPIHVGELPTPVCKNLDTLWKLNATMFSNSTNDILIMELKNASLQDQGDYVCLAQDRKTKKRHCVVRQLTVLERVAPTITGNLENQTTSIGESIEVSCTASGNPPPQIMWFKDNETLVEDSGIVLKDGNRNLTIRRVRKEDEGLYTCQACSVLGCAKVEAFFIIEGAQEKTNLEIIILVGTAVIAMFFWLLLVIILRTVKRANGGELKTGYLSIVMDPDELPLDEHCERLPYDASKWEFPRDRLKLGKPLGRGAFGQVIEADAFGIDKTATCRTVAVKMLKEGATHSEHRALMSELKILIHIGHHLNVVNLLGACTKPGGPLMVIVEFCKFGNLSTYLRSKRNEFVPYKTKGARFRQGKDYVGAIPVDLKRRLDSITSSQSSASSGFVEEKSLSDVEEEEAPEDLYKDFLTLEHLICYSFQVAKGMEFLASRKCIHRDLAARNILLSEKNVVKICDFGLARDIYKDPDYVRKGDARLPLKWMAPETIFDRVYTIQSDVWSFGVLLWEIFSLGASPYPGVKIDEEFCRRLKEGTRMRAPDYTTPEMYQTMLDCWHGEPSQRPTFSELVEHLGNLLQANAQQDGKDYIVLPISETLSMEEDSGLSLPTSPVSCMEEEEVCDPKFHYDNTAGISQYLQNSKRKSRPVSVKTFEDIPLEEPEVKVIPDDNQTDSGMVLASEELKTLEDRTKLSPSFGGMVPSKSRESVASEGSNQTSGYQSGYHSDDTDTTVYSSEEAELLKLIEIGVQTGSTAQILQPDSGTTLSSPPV

[7] = biological target: CDK4-cyclin D1 (Homo sapiens); assay: Inhibition of CDK4/Cyclin D1
[8] = biological target: Epidermal growth factor receptor (Homo sapiens, UniProt P00533); assay: Inhibition of EGFR
Sequence of Epidermal growth factor receptor (P00533 whole entry): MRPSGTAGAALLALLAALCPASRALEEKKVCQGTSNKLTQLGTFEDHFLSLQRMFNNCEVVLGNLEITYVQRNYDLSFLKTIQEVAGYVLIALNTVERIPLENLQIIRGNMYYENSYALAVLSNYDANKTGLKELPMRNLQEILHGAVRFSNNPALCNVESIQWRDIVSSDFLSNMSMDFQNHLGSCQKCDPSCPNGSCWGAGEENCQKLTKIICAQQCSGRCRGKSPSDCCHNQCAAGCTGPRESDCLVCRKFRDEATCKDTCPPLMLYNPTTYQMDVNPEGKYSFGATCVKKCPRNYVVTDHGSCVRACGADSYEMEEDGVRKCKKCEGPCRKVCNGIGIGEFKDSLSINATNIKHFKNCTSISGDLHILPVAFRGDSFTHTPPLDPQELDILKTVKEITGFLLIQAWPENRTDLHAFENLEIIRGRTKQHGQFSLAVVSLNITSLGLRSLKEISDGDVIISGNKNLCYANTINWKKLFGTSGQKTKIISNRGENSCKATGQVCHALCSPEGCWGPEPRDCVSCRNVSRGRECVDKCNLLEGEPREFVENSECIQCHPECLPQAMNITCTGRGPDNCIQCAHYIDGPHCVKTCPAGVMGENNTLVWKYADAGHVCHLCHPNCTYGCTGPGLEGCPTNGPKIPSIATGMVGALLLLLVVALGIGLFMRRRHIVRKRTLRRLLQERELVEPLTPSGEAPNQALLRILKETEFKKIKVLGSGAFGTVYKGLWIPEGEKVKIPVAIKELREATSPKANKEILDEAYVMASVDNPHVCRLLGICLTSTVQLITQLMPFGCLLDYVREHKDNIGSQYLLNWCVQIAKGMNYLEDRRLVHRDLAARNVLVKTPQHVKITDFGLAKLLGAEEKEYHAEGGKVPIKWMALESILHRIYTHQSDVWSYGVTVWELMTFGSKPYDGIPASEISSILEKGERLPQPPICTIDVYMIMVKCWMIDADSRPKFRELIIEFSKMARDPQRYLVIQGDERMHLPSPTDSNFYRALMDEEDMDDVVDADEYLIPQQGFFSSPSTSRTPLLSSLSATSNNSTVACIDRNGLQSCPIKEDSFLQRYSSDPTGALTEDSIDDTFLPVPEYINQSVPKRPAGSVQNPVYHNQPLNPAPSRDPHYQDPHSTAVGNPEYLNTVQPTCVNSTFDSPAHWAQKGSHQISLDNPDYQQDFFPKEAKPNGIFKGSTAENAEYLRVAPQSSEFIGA

[9] = Inhibition of FGFR
Focal adhesion kinase 1 = Focal adhesion kinase 1 (Homo sapiens, UniProt Q05397); assay: Inhibition of FAK
Sequence of Focal adhesion kinase 1 (Q05397 whole entry): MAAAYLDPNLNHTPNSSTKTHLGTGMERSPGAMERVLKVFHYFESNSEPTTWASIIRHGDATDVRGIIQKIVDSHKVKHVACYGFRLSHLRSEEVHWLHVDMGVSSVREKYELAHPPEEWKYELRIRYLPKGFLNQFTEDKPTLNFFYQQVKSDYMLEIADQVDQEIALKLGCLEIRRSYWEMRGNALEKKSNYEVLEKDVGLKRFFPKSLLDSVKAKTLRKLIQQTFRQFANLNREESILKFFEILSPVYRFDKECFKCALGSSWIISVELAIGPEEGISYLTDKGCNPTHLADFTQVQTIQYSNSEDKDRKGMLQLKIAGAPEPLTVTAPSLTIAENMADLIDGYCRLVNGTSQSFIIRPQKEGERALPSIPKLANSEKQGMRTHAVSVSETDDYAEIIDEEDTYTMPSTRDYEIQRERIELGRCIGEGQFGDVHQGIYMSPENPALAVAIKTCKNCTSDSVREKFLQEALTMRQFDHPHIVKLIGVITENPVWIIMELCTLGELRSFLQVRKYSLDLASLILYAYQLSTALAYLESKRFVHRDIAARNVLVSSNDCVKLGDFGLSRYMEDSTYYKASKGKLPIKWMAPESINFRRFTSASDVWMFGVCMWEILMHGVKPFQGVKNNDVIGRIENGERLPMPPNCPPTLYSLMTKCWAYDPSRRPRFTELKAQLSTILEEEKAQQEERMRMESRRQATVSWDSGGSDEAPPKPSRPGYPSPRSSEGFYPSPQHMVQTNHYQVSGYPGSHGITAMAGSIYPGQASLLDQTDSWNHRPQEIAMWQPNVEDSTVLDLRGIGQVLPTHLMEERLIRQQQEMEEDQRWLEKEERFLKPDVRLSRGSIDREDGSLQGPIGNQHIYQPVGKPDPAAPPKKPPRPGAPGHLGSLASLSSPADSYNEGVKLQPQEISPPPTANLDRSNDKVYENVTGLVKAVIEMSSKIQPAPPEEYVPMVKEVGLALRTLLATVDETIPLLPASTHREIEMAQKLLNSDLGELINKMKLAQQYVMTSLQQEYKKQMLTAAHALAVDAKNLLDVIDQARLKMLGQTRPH

RKO = assay: Cytotoxicity against human RKO cells by MTT assay; assay type: functional, cell-based; method in brief: as §1
NCI-H460 [10] = assay: Antitumor activity against human H460 cells xenografted in mouse assessed as inhibition of tumor growth administered as po bid for 20 days; assay type: functional, organism-based
MDA-MB-435 = assay: Cytotoxicity against human MDA-MB-435 cells by MTT assay; assay type: functional, cell-based; method in brief: as §1
Mus musculus [11] = assay: Toxicity in human SW480 cells xenografted mouse assessed as mortality at 0.78 to 3.125 mg/kg, po bid for 20 days; assay type: organism-based; design: dose 0.78-3.125 mg/kg, route oral; settings: in vivo, 480 h
Method in brief: (§2)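 SW480 tumour-bearing nude mice were dosed by oral gavage (0.2 ml/animal) at 3.125, 1.56 or 0.78 mg/kg b.i.d. for 20 days, against a vehicle b.i.d. group. Animals were watched for drug-related toxicity, with body weight and tumour growth followed over days after tumour cell implant.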

LOX = assay: Antitumor activity against human LOX cells xenografted in mouse assessed as inhibition of tumor growth administered as po bid for 20 days; assay type: functional, organism-based
HCT-116 = assay: Cytotoxicity against human HCT116 cells by MTT assay; assay type: functional, cell-based; method in brief: as §1
SW480 [12] = assay: Antitumor activity against human SW480 cells xenografted in mouse assessed as inhibition of tumor growth at 1.56 mg/kg, po bid for 20 days; assay type: functional; settings: SW480, 480 h
Method in brief: (§3)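 SW480 tumor-bearing nude mice dosed per os by gavage (0.2 ml/animal) twice daily for 20 days at 3.125, 1.56 and 0.78 mg/kg, with vehicle b.i.d. control. Tumor growth was followed over days post-implant and expressed as %T/C and % inhibition, with p values. Body weight change was tracked over the study.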

NCI-H460 [13] = assay: Cytotoxicity against human H460a cells by MTT assay; assay type: functional, cell-based; method in brief: as §1
SW480 [14] = assay: Antitumor activity against human SW480 cells xenografted in mouse assessed as inhibition of tumor growth at 3.125 mg/kg, po bid for 20 days; assay type: functional; settings: SW480, 480 h; method in brief: as §3
A549 = assay: Antitumor activity against human A549 cells xenografted in mouse assessed as inhibition of tumor growth administered as po bid for 20 days; assay type: functional, organism-based
Mus musculus [15] = assay: Toxicity in human SW480 cells xenografted mouse assessed as body weight gain at 0.78 to 3.125 mg/kg, po bid for 20 days; assay type: organism-based; design: dose 0.78-3.125 mg/kg, route oral; settings: in vivo, 480 h; method in brief: as §3
Mus musculus [16] = assay: Toxicity in human SW480 cells xenografted mouse assessed as overt signs at 0.78 to 3.125 mg/kg, po bid for 20 days; assay type: organism-based; design: dose 0.78-3.125 mg/kg, route oral; settings: in vivo, 480 h; method in brief: as §2
LoVo = assay: Antitumor activity against human LoVo cells xenografted in mouse assessed as inhibition of tumor growth administered as po bid for 20 days; assay type: functional, organism-based
[17] = biological target: CDK4-cyclin D1 (Homo sapiens); assay: Inhibition of CDK4-cyclin D1
[18] = test system: CDK1-cyclin B (Homo sapiens); assay: Inhibition of CDK1-cyclin B

Cc1[nH]nc2c1N=C(c1ccccc1F)c1cc(F)ccc1N2
IC50 (SW480 [1]): 700 nM
IC50 [2]: 40 nM

N#Cc1ccc2c(c1)C(c1ccccc1F)=Nc1c[nH]nc1N2
IC50 [3]: 5400 nM
IC50 [4]: 139 nM
IC50 [5]: 51 nM
IC50 [6]: 39 nM
IC50 [7]: 520 nM
IC50 (SW480 [1]): 110 nM
IC50 [8]: 10900 nM
IC50 [9]: 67 nM
IC50 [2]: 16 nM
IC50 (Focal adhesion kinase 1): 1200 nM

Nc1ccc2c(c1)C(c1ccccc1Cl)=Nc1c[nH]nc1N2
IC50 (RKO): 310 nM
inhibition (NCI-H460 [10]): Active
IC50 [3]: 1840 nM
IC50 (MDA-MB-435): 950 nM
Activity (Mus musculus [11]): Non-toxic
inhibition (LOX): Active
IC50 (HCT-116): 1020 nM
IC50 [5]: 15 nM
inhibition in vivo at 1.56 mg/kg (SW480 [12]): 70%
IC50 [6]: 34 nM
IC50 (NCI-H460 [13]): 1070 nM
inhibition in vivo at 3.125 mg/kg (SW480 [14]): 93%
inhibition (A549): Active
Activity (Mus musculus [15]): 9%
Activity (Mus musculus [16]): Non-toxic
IC50 (SW480 [1]): 500 nM
IC50 [8]: 989 nM
IC50 [9]: 50 nM
inhibition (LoVo): Active
IC50 [2]: 88 nM
IC50 (Focal adhesion kinase 1): 150 nM

Cc1[nH]nc2c1N=C(c1ccccc1)c1cc(F)ccc1N2
IC50 (SW480 [1]): 2200 nM
IC50 [2]: 93 nM

O=[N+]([O-])c1ccc2c(c1)C(c1ccccc1Cl)=Nc1c(n[nH]c1C(F)(F)F)N2
IC50 [2]: 232 nM

O=[N+]([O-])c1ccc2c(c1)C(c1ccccc1Cl)=Nc1c[nH]nc1N2
IC50 [17]: 10 µM
IC50 [18]: 0.5 µM
IC50 (SW480 [1]): 6000 nM
IC50 [2]: 70 nM

Cc1[nH]nc2c1N=C(c1ccccc1Cl)c1cc([N+](=O)[O-])ccc1N2
IC50 [3]: > 60000 nM
IC50 [5]: 83 nM
IC50 [6]: 72 nM
IC50 (SW480 [1]): 160 nM
IC50 [8]: > 10000 nM
IC50 [9]: 100 nM
IC50 [2]: 35 nM
IC50 (Focal adhesion kinase 1): 6900 nM

O=[N+]([O-])c1ccc2c(c1)C(c1ccccc1Cl)=Nc1c(n[nH]c1-c1cccnc1)N2
IC50 (SW480 [1]): 26000 nM
IC50 [2]: 300 nM

NC(=O)c1[nH]nc2c1N=C(c1ccccc1Cl)c1cc([N+](=O)[O-])ccc1N2
IC50 [2]: 258 nM

CC(=O)Nc1ccc2c(c1)C(c1ccccc1Cl)=Nc1c[nH]nc1N2
IC50 (RKO): 793 nM
IC50 [3]: 930 nM
IC50 (MDA-MB-435): 794 nM
IC50 (HCT-116): 460 nM
IC50 [5]: 23 nM
IC50 [6]: 33 nM
IC50 (NCI-H460 [13]): 550 nM
IC50 (SW480 [1]): 700 nM
IC50 [8]: 726 nM
IC50 [9]: 45 nM
IC50 [2]: 38 nM
IC50 (Focal adhesion kinase 1): 180 nM

Cc1[nH]nc2c1N=C(c1ccccc1Cl)c1ccccc1N2
IC50 (SW480 [1]): 3800 nM
IC50 [2]: 105 nM

O=[N+]([O-])c1ccc2c(c1)C(c1ccccc1Cl)=Nc1c(n[nH]c1-c1ccncc1)N2
IC50 (SW480 [1]): 12000 nM
IC50 [2]: 50 nM

Cc1[nH]nc2c1N=C(c1ccccc1F)c1ccccc1N2
IC50 (SW480 [1]): 400 nM
IC50 [2]: 64 nM

Nc1n[nH]c2nc(-c3cccs3)cc(C(F)(F)F)c12
IC50 [17]: > 30 µM
IC50 [18]: 10 µM
IC50 (SW480 [1]): 6000 nM
IC50 [2]: 2000 nM

O=[N+]([O-])c1ccc2c(c1)C(c1ccccc1Cl)=Nc1c(n[nH]c1-c1ccccc1)N2
IC50 (SW480 [1]): 18000 nM
IC50 [2]: 210 nM

Cc1[nH]nc2c1N=C(c1ccccc1)c1ccccc1N2
IC50 (SW480 [1]): 1500 nM
IC50 [2]: 115 nM

CC(C)c1[nH]nc2c1N=C(c1ccccc1Cl)c1cc([N+](=O)[O-])ccc1N2
IC50 (SW480 [1]): 640 nM
IC50 [2]: 10 nM

O=[N+]([O-])c1ccc2c(c1)C(c1ccccc1Cl)=Nc1c(n[nH]c1-c1ccc[nH]1)N2
IC50 (SW480 [1]): 5300 nM
IC50 [2]: 20 nM

O=[N+]([O-])c1ccc2c(c1)C(c1ccccc1Cl)=Nc1c(n[nH]c1CCc1ccccc1)N2
IC50 (SW480 [1]): 15000 nM
IC50 [2]: 5000 nM

O=[N+]([O-])c1ccc2c(c1)C(c1ccccc1Cl)=Nc1c(n[nH]c1CO)N2
IC50 (SW480 [1]): 240 nM
IC50 [2]: 238 nM

From ChEMBL document CHEMBL1255207, “Pyrazolobenzodiazepines: part I. Synthesis and SAR of a potent class of kinase inhibitors” (Bioorg Med Chem Lett, 2010)
